{"data": "Measured values from different studies", "organism": "Mycobacterium tuberculosis", "read-out": "microbial growth", "note": "Protocols differ between the studies behind these lines."}
{"SMILES": "Cc1ccc(C)n1-c1ccc(-c2nnc(-c3ccccc3[N+](=O)[O-])[nH]2)cc1", "technique": "broth dilution", "strain": "H37RV", "time": "21 days", "MIC": "16 µg/mL"}
{"SMILES": "COC(=O)c1cc(-c2cccc(NC(=O)Nc3ccc(Cl)c(Cl)c3)c2)on1", "strain": "ATCC27294 H37RV", "time": "7 days", "MIC": "0.25 µg/mL"}
{"SMILES": "CC(C)=CCC/C(C)=C/COCCOC1C2CC3CC(C2)CC1C3 (stereo not drawn)", "MIC": "50 µg/mL"}
{"SMILES": "[H]/N=C(/N)N[C@H]1[C@H](O)[C@@H](O)[C@H](O[C@@H]2O[C@@H](C)[C@](O)(C=O)[C@H]2O[C@@H]2O[C@@H](CO)[C@H](O)[C@@H](O)[C@@H]2NC)[C@@H](N/C(N)=N\\[H])[C@@H]1O", "strain": "ATCC27294 H37RV", "time": "7 days", "MIC": "0.5 µg/mL"}
{"SMILES": "Cc1ccc(C)n1-c1ccc(-c2nnc(-c3ccc(Br)cc3)[nH]2)cc1", "technique": "broth dilution", "strain": "H37RV", "time": "21 days", "MIC": "2 µg/mL"}
{"SMILES": "CO[C@H]1/C=C/O[C@@]2(C)Oc3c(C)c(O)c4c(O)c(c(/C=N/N5CCN(C)CC5)c(O)c4c3C2=O)NC(=O)/C(C)=C\\C=C\\[C@H](C)[C@H](O)[C@@H](C)[C@@H](O)[C@@H](C)[C@H](OC(C)=O)[C@@H]1C", "strain": "ATCC27294 H37RV", "time": "7 days", "MIC": "0.03 µg/mL"}
{"SMILES": "CC(C)=CCCC(C)CC1CC(=O)c2ccc(O)cc2O1 (stereo not drawn)", "technique": "broth dilution", "strain": "H37RV", "MIC": "100 µg/mL"}
{"SMILES": "COC(=O)c1cc(-c2cccc(NC(=O)Nc3ccccc3F)c2)on1", "strain": "ATCC27294 H37RV", "time": "7 days", "MIC": "2 µg/mL"}
{"SMILES": "Cc1c(Cc2ccc(C(C)(C)C)cc2)c(=O)n2c([nH]c3ccccc32)c1C#N", "technique": "broth dilution", "strain": "H37RV", "MIC": "1 µg/mL"}
{"SMILES": "CC1CCC2(CC1)SC(C)C(=O)N2NC(=O)c1[nH]c2ccc(Cl)cc2c1-c1ccccc1 (stereo not drawn)", "strain": "ATCC27294 H37RV", "MIC": "1000 µM"}
{"SMILES": "NNC(=O)c1ccncc1", "cell line": "THP-1", "strain": "H37RV", "MIC": "0.22 µM"}
{"SMILES": "CC[C@H]1OC(=O)[C@H](C)[C@@H](O[C@H]2C[C@@](C)(OC)[C@@H](O)[C@H](C)O2)[C@H](C)[C@@H](O[C@@H]2O[C@H](C)C[C@H](N(C)C)[C@H]2O)[C@](C)(OC)C[C@@H](C)C(=O)[C@H](C)[C@@H](O)[C@]1(C)O", "technique": "resazurin", "strain": "H37RA", "time": "14 days", "MIC": "8 µg/mL"}
{"SMILES": "CCCCCCC/C=C\\C(O)C#CC#CC(=O)CCOC (stereo not drawn)", "technique": "resazurin", "strain": "ATCC35801 ERDMAN", "time": "7 days", "MIC": "> 60 µg/mL"}
{"SMILES": "NNC(=O)c1ccncc1", "strain": "ATCC27294 H37RV", "time": "7 days", "MIC": "0.03 µg/mL"}
{"SMILES": "O=C(CNS(=O)(=O)c1ccccc1[N+](=O)[O-])N1CCN(C(c2ccc(F)cc2)c2ccc(F)cc2)CC1", "strain": "ATCC27294 H37RV", "MIC": "> 25 µg/mL"}
{"SMILES": "c1ccc(-c2nc3cc(Nc4nccn4-c4cc(NC5CCCC5)ncn4)ccc3[nH]2)cc1", "strain": "W4", "MIC": "> 20 µM"}
{"SMILES": "Cc1c(Cc2ccc(Cl)cc2)c(=O)n2c([nH]c3ccccc32)c1C#N", "technique": "broth dilution", "strain": "H37RV", "MIC": "1 µg/mL"}
{"SMILES": "O=c1nc(N2CCN(CC3CCCCC3)CC2)sc2c([N+](=O)[O-])cc(C(F)(F)F)cc12", "technique": "resazurin", "strain": "H37RV", "MIC": "0.002 µM"}
{"SMILES": "O=C1C(=NNc2nc(-c3ccccc3)cs2)C(N=Cc2ccccc2O)=NN1c1ccccc1", "technique": "resazurin", "strain": "H37RV", "MIC": "25 µg/mL"}
{"SMILES": "Cc1ccc(CN2CC[C@]34OC[C@H](C(C)C)N3C(=O)CC[C@@H]4C2)cc1", "strain": "H37RV", "MIC": "1.66 µM"}
{"SMILES": "CC1CC(C)(C)CC2(C1)SCC(=O)N2NC(=O)c1[nH]c2ccc(Cl)cc2c1-c1ccccc1 (stereo not drawn)", "strain": "ATCC27294 H37RV", "MIC": "500 µM"}
{"SMILES": "COC(=O)c1cc(-c2cccc(NC(=O)Nc3ccc(C)cc3)c2)on1", "strain": "ATCC27294 H37RV", "time": "7 days", "MIC": "0.5 µg/mL"}
{"SMILES": "O=C1COCCN1c1ccc(CO[C@@H]2COc3nc([N+](=O)[O-])cn3C2)cc1", "strain": "H37RV", "MIC": "0.4 to 0.8 µg/mL"}
{"SMILES": "Cc1ccn2c(C(=O)NCc3cccc(S(F)(F)(F)(F)F)c3)c(C)nc2c1", "strain": "H37RV", "time": "5 days", "MIC": "0.65 µM"}
{"SMILES": "[H]/N=C(/N)N[C@H]1[C@H](O)[C@@H](O)[C@H](O[C@@H]2O[C@@H](C)[C@](O)(C=O)[C@H]2O[C@@H]2O[C@@H](CO)[C@H](O)[C@@H](O)[C@@H]2NC)[C@@H](N/C(N)=N\\[H])[C@@H]1O", "strain": "H37RV", "MIC": "1.1 µg/mL"}
{"SMILES": "O=[N+]([O-])c1ccc(/C(O)=C/C(=S)S)cc1", "strain": "ATCC27294 H37RV", "time": "8 days", "MIC": "7.8 µg/mL"}
{"SMILES": "O=C1C(=NNc2nc(-c3ccccc3)cs2)C(N=Cc2ccccc2)=NN1c1ccccc1", "technique": "resazurin", "strain": "H37RV", "time": "5 days", "MIC": "13.9 µM"}
{"SMILES": "CO[C@H]1/C=C/O[C@@]2(C)Oc3c(C)c(O)c4c(O)c(c(/C=N/N5CCN(C)CC5)c(O)c4c3C2=O)NC(=O)/C(C)=C\\C=C\\[C@H](C)[C@H](O)[C@@H](C)[C@@H](O)[C@@H](C)[C@H](OC(C)=O)[C@@H]1C", "strain": "H37RV", "time": "5 days", "MIC": "0.012 µM"}
{"SMILES": "CO/N=C(\\C(=O)N[C@@H]1C(=O)N2C(C(=O)O)=C(COC(C)=O)CS[C@H]12)c1csc(N)n1", "technique": "resazurin", "strain": "H37RA", "time": "14 days", "MIC": "16 µg/mL"}
{"SMILES": "O=C(c1cc2c(F)cc(F)cc2[nH]1)N1CCN(C(=O)C23CC4CC(CC(C4)C2)C3)CC1", "technique": "resazurin", "strain": "H37RV", "MIC": "> 75 µM"}
{"SMILES": "NNC(=O)c1ccncc1", "technique": "resazurin", "strain": "H37RV", "MIC": "0.8 µM"}
{"SMILES": "CC1CCCC2(C1)SC(C)C(=O)N2NC(=O)c1[nH]c2ccc(Cl)cc2c1-c1ccccc1 (stereo not drawn)", "strain": "ATCC27294 H37RV", "MIC": "500 µM"}
{"SMILES": "COC(=O)c1cc(-c2cccc(NC(=O)Nc3ccccc3)c2)on1", "strain": "ATCC27294 H37RV", "time": "7 days", "MIC": "4 µg/mL"}
{"SMILES": "O=C(Nc1ccc2c(c1)OC(F)(F)O2)Nc1ccc(Cl)c(C(F)(F)F)c1", "strain": "H37RV", "MIC": "2 µM"}
{"SMILES": "CC1SC2(CCCC2)N(NC(=O)c2[nH]c3ccc(Cl)cc3c2-c2ccccc2)C1=O (stereo not drawn)", "strain": "ATCC27294 H37RV", "MIC": "250 µM"}
{"SMILES": "[O-][n+]1ccccc1SSc1cccc[n+]1[O-]", "technique": "resazurin", "MIC": "0.23 µM"}
{"SMILES": "O=C1C(=NNc2nc(-c3ccccc3)cs2)C(N=Cc2ccc(O)c(O)c2)=NN1c1ccccc1", "technique": "resazurin", "strain": "H37RV", "MIC": "3.12 µg/mL"}
{"SMILES": "CO[C@H]1/C=C/O[C@@]2(C)Oc3c(C)c(O)c4c(O)c(c(/C=N/N5CCN(C)CC5)c(O)c4c3C2=O)NC(=O)/C(C)=C\\C=C\\[C@H](C)[C@H](O)[C@@H](C)[C@@H](O)[C@@H](C)[C@H](OC(C)=O)[C@@H]1C", "technique": "broth dilution", "MIC": "0.4 µg/mL"}
{"SMILES": "N#Cc1cc(C(F)(F)F)cc2c(=O)nc(N3CCN(CC4CCOC4)CC3)sc12 (stereo not drawn)", "technique": "resazurin", "strain": "H37RV", "MIC": "1.9 µM"}
{"SMILES": "COC(=O)c1cc(-c2cccc(NC(=O)Nc3cccc(C(F)(F)F)c3)c2)on1", "strain": "ATCC27294 H37RV", "time": "7 days", "MIC": "2 µg/mL"}
{"SMILES": "CC(C)[C@H]1CO[C@]23CCN(Cc4ccccc4)C[C@H]2CCC(=O)N13", "technique": "resazurin", "strain": "H37RV", "time": "7 days", "MIC": "5.73 µM"}
{"SMILES": "NNC(=O)c1ccncc1", "strain": "H37RV", "time": "5 days", "MIC": "0.3 µM"}
